Shown is part of a subset that was picked to be rich in hits.
YB-1 expression: YB-1 expression inhibition. U2OS, qRT-PCR YB-1 vs CDIP delta delta Cp, 16 h; hits give high values; zero = DMSO, each unit about twofold. delta delta Cp (YB-1 minus CDIP) (test concentration not listed). actives 0.37% (n = 30,000). AID 434959;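 active means delta delta Cp rounded down to an integer at or above 3, about 3 SD of DMSO wells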;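 further: higher means less YB-1 transcript or more CDIP transcript relative to DMSO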
T cruzi HTS: blocks T. cruzi growth inside host cells | activity score (inhibition), % at 5.01 µM | intracellular Trypanosoma cruzi in host cells, plate reader | actives 4.9% (n = 22,000); in the data active means activity score above about 55%;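 further: parasites and compound incubated about four days before reading; 0% = median of neutral control wells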
INS-1E rescue: preserves ATP levels in cytokine-treated INS-1E cells; INS-1E cytokine-induced death, ATP luminescence, 48 h; normalised: neutral wells 0, positive control 100; protection from cytokine-induced ATP loss, % at 10 µM; actives 0.1% (n = 20,000); AID 488910;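 active means mean replicate protection from cytokine-induced ATP loss at least 50% and at least 75% of replicates each reaching 50%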
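Assay system – rat INS-1E insulinoma cell line · Quantity – 8000 cells per well · Buffer or medium – RPMI without phenol red, 5% FBS · Schedule – 48 h co-treatment, 10 min post-lysis read · Technique – luminescent ATP assay (CellTiter-Glo)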
Active calls of the source: *.

Screening C[C@@H]1CN([C@@H](C)CO)C(=O)Cc2cc(NC(=O)Nc3ccc(C(F)(F)F)cc3)ccc2O[C@@H]1CN(C)Cc1ccccc1 returned YB-1 expression -0.1, T cruzi HTS 58* and INS-1E rescue -33.
C=CC1c2cc(O)c(OC)cc2CCN1Cc1cc2c(cc1Br)OCO2 (stereo not drawn) was read as YB-1 expression -0.2.
C[C@@H]1CN([C@H](C)CO)C(=O)c2cccc(NC(=O)Nc3ccc(C(F)(F)F)cc3)c2O[C@@H]1CN(C)Cc1ccc(Cl)c(Cl)c1 was read as YB-1 expression 0.26, T cruzi HTS 85* and INS-1E rescue -64.
For Cc1ccc(S(=O)(=O)Nc2cccc3c2O[C@@H](CN(C)Cc2ccc4c(c2)OCO4)[C@@H](C)CN([C@H](C)CO)C3=O)cc1 the results were YB-1 expression -0.35, T cruzi HTS -11 and INS-1E rescue -8.
C[C@H]1CN([C@@H](C)CO)C(=O)c2cccc(NC(=O)Nc3ccc4c(c3)OCO4)c2O[C@H]1CN(C)Cc1ccc(C(=O)Nc2ccccc2N)cc1 was read as YB-1 expression 0.098, T cruzi HTS 66* and INS-1E rescue -13.
`C[C@@H]1CN([C@H](C)CO)C(=O)c2cc(NC(=O)Nc3ccc(C(F)(F)F)cc3)ccc2O[C@H]1CN(C)Cc1ccc2c(c1)OCO2` gave YB-1 expression -0.00023, T cruzi HTS 36 and INS-1E rescue -19.
`C=CCC/C=N/NC(=O)CCCCCCC(=O)O` gave YB-1 expression -0.3, T cruzi HTS -7 and INS-1E rescue 0.
Screening C[C@H](CO)N1C[C@H](C)[C@H](CN(C)Cc2ccc(C(F)(F)F)cc2)Oc2c(NC(=O)c3ccncc3)cccc2C1=O returned YB-1 expression -0.018, T cruzi HTS 65* and INS-1E rescue -2.
Screening C[C@H](CO)N1C[C@H](C)[C@H](CN(C)C(=O)NC2CCCCC2)Oc2ccc(NC(=O)CCCCCC(=O)Nc3ccccc3N)cc2C1=O returned YB-1 expression 0.62, T cruzi HTS -18 and INS-1E rescue -4.
For C[C@@H]1CN([C@H](C)CO)C(=O)c2cccc(NC(=O)NC3CCCCC3)c2O[C@@H]1CN(C)Cc1ccc(-c2ccccc2)cc1 the results were YB-1 expression -0.21, T cruzi HTS 70* and INS-1E rescue -32.
COc1ccc(C(=O)CC(C#Cc2ccccc2)CC(=O)c2ccc(OC)cc2)cc1 was read as YB-1 expression -0.69.
For C[C@H](CO)N1C[C@H](C)[C@H](CN(C)C(=O)Nc2cccc3ccccc23)Oc2c(NC(=O)c3ccncc3)cccc2C1=O the results were YB-1 expression 0.6, T cruzi HTS 70* and INS-1E rescue 1.
Screening C[C@H](CO)N1C[C@H](C)[C@H](CN(C)Cc2ccccc2)Oc2ncc(-c3cccc(C(F)(F)F)c3)cc2C1=O returned YB-1 expression 0.14 and T cruzi HTS inconclusive.
O=C(N/N=C/c1ccccc1[N+](=O)[O-])c1ccccc1O was read as YB-1 expression -0.15, T cruzi HTS -8 and INS-1E rescue -75.
Screening O=C(N/N=C/c1ccc(O)c(O)c1O)c1ccccc1O returned YB-1 expression -0.1, T cruzi HTS 57* and INS-1E rescue -19.
`Cc1ccc(S(=O)(=O)Nc2ccc3c(c2)C(=O)N([C@H](C)CO)C[C@H](C)[C@H](CN(C)S(=O)(=O)c2ccccc2)O3)cc1` gave YB-1 expression 0.24 and T cruzi HTS 74*.
CCOC(=O)c1cnc2c(OC)cccc2c1NC1CCCCC1 was read as YB-1 expression -0.066.
Screening COc1ccc(S(=O)(=O)Nc2ccc3c(c2)CC(=O)N([C@@H](C)CO)C[C@H](C)[C@@H](CN(C)Cc2ccc(C(F)(F)F)cc2)O3)cc1 returned YB-1 expression 0.24, T cruzi HTS 83* and INS-1E rescue -13.
CC(C)(C)OC(=O)Nc1cccc(/C=N/NC(=O)c2ccccc2O)c1 was read as YB-1 expression 0.081, T cruzi HTS -4 and INS-1E rescue -6.
`O=C1O[C@@H](c2ccccc2)[C@@H](c2ccccc2)N2[C@@H](c3ccccc3OCCO)[C@]3(C(=O)Nc4ccc(C#CCCO)cc43)[C@@H](C(=O)NC[C@H](O)c3ccccc3)[C@H]12` gave YB-1 expression -0.36.
Screening C[C@@]12C[C@]3(O)O[C@H](O1)C1(COC(=O)c4ccccc4)[C@H]3C[C@@]12O[C@@H]1O[C@H](COC(=O)c2ccccc2)[C@@H](O)[C@H](O)[C@H]1O returned YB-1 expression 0.42.
Screening C/C(=C\CC[C@@H](C)[C@H]1CC(O)[C@@]2(C)C3CC[C@H]4C(C)(C)[C@@H](O[C@@H]5OC(CO)C(O)C(O)C5OC5OC(CO)C(O)C(O)C5O)CC[C@@]45C[C@@]35CC(O)[C@]12C)C(=O)O (stereo partly drawn) returned YB-1 expression -0.45.
For C[C@H](CO)N1C[C@H](C)[C@H](CN(C)Cc2cccc(C(F)(F)F)c2)Oc2ncc(C#Cc3ccccc3)cc2C1=O the results were YB-1 expression 0.42 and T cruzi HTS 84*.
Screening COc1ccc(-c2cc(=O)c3c(O)c(OC)c(O[C@@H]4O[C@H](CO)[C@@H](O)[C@H](O)[C@H]4O[C@@H]4O[C@@H](C)[C@H](O)[C@@H](O)[C@H]4O)cc3o2)cc1 returned YB-1 expression -0.12.
For COC(=O)c1ccc(NC(=S)NC(=O)N2CCOCC2)cc1 the results were YB-1 expression -0.12.
For COc1ccc(NC(=O)N(C)C[C@@H]2Oc3ncc(-c4cccc(C(F)(F)F)c4)cc3C(=O)N([C@H](C)CO)C[C@@H]2C)cc1 the results were YB-1 expression -0.015 and T cruzi HTS 59*.
For O=C(c1cc2cc(Br)ccc2oc1=O)N1CCCc2ccccc21 the results were YB-1 expression -0.5.
`C[C@@H]1CCCCO[C@H](CN(C)CC2CCCCC2)[C@@H](C)CN([C@H](C)CO)C(=O)c2cc(NS(=O)(=O)c3ccc(Cl)cc3)ccc2O1` gave YB-1 expression -0.1, T cruzi HTS 27 and INS-1E rescue -2.
For C[C@H](CO)N1C[C@H](C)[C@H](CN(C)C)Oc2ncc(-c3cc4ccccc4o3)cc2C1=O the results were YB-1 expression 0.21 and T cruzi HTS 85*.

Screens from PubChem BioAssay.
